Assay [1] has as its system Trypanosoma brucei brucei. The experiment in a line: Resistance factor, ratio of EC50 for diminazene aceturate-resistant TbAT1 gene-deficient Trypanosoma brucei brucei AT1-KO to EC50 for wild type Trypanosoma brucei brucei Lister 427. The assay is classed as functional. An outline of the steps: (§1)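 Resistance factor is the EC50 in the resistant line (TbAT1-KO or B48) divided by the EC50 in wild-type s427. […] Resistant and wild-type EC50s were compared by Student t-test.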

Assay [2] relates to Trypanosoma brucei brucei. In words: Antitrypanosomal activity against wild type Trypanosoma brucei brucei Lister 427 after 3 days by alamar blue assay. The assay is classed as functional, organism-based. The note with it: Trypanosoma brucei, Lister 427, 72 h. In short, it runs like this: (§2)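 Bloodstream-form T. b. brucei (wild-type s427; TbAT1-KO, made from s427 by TbAT1 deletion; B48, selected from TbAT1-KO in vitro on pentamidine, lacking functional HAPT1). Cells were exposed to compound for 48 h, then resazurin (Alamar blue) was added for a further 24 h. A single fluorescence reading gave EC50.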

The test system of the next assay is L6. In words: Cytotoxicity against rat L6 cells after 72 hrs by alamar blue assay. The class given is cell-based. To be noted: Rattus norvegicus, L6, 72 h. A general note: Resazurin is reduced to fluorescent resorufin, in cell work by metabolically active cells.
In assay [3] the test system is Trypanosoma brucei rhodesiense. In words: Antitrypanosomal activity against Trypanosoma brucei rhodesiense STIB900 infected in rat L6 cells after 72 hrs by alamar blue assay. To be noted: Trypanosoma brucei, STIB900, 72 h. The assay is classed as functional, organism-based.
For assay [4], the system named is Trypanosoma brucei brucei. The experiment in a line: Antitrypanosomal activity against diminazene-, pentamidine-, and melaminophenyl arsenical-resistant HAPT1-deficient Trypanosoma brucei brucei B48 after 3 days by alamar blue assay. The note with it: Trypanosoma brucei, B48, 72 h. The assay is classed as functional, organism-based. In short, it runs like this: as §2

Assay [5] relates to Trypanosoma brucei brucei. The experiment in a line: Resistance factor, ratio of EC50 for diminazene-, pentamidine-, and melaminophenyl arsenical-resistant HAPT1-deficient Trypanosoma brucei brucei B48 to EC50 for wild type Trypanosoma brucei brucei Lister 427. The assay is classed as functional. An outline of the steps: as §1
Assay [6] concerns Trypanosoma brucei brucei. In words: Antitrypanosomal activity against diminazene aceturate-resistant TbAT1 gene-deficient Trypanosoma brucei brucei AT1-KO after 3 days by alamar blue assay. The class given is functional, organism-based. To be noted: Trypanosoma brucei, AT1-KO, 72 h. In short, it runs like this:
as §2

Assay [7] in a line: Cytotoxicity against human HEK cells after 3 days by alamar blue assay. The assay is classed as cell-based, HEK293. To be noted: Homo sapiens, HEK293, 72 h. An outline of the steps:
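Human embryonic kidney cells tested by resazurin (Alamar blue) assay: 48 h with compound, then 24 h more after dye addition, single reading; EC₅₀ derived.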

Consider `C[P+](C)(Cc1ccc(C(=O)c2ccc(C[P+](C)(C)c3ccccc3)cc2)cc1)c1ccccc1.[Br-].[Br-]`, for which the figures for the “Ratio EC50” value in assay [1] and in assay [5] were 1.5 and 1.3, respectively. Besides, the EC50 (usually the concentration that produces a half-maximal response) is 19.2 µM in assay [2]; over 139 µM with L6; 8.8 µM in assay [3]; 24.6 µM in assay [4]; 28.8 µM in assay [6].
Consider `COc1cc([C@@H]2c3cc4c(cc3[C@H](O)[C@H]3COC(=O)[C@H]23)OCO4)cc(OC)c1OC` [PODOFILOX], for which the EC50 in the assay with L6 is 0.012 µM.
Take `CC(C)[P+](Cc1ccc(C(=O)c2ccc(C[P+](C(C)C)(C(C)C)C(C)C)cc2)cc1)(C(C)C)C(C)C.[Br-].[Br-]`: the “Ratio EC50” value amounted to 1.6 in assay [1] and 1.9 in assay [5]. Moreover, the EC50 is 20.6 µM in assay [2]; over 130 µM with L6; 9.6 µM in assay [3]; 38.8 µM in assay [4]; 33.4 µM in assay [6].
Regarding `CCC[P+](CCC)(CCC)Cc1ccc(C(=O)c2ccc(C[P+](CCC)(CCC)CCC)cc2)cc1.[Br-].[Br-]`, the entries for the “Ratio EC50” value in assay [1] and in assay [5] were 1.4 and 1.6, respectively. Besides, the EC50 in assay [2] is 19.7 µM; with L6, over 130 µM; in assay [3], 8.5 µM; in assay [4], 31.3 µM; in assay [6] it was 27.2 µM.
Turning to `CC(C)C[P+](Cc1ccc(S(=O)(=O)c2ccc(C[P+](CC(C)C)(CC(C)C)CC(C)C)cc2)cc1)(CC(C)C)CC(C)C.[Br-].[Br-]`, the “Ratio EC50” value in assay [1] and in assay [5] was 0.8 throughout. For the same molecule, the EC50 in assay [2] is 16.7 µM; with L6 it was over 111 µM; in assay [3], 6.31 µM; in assay [4], 13.3 µM; in assay [6], 13.6 µM.
As to `N=C(N)c1ccc(/N=N/Nc2ccc(C(=N)N)cc2)cc1` [DIMINAZENE], the “Ratio EC50” value in assay [1] was determined as 4.6; in assay [5], 5.1. The EC50 is 0.517 µM in assay [2] and 2.62 µM in assay [4].
In the case of `O=C(c1ccc(C[P+](c2ccco2)(c2ccco2)c2ccco2)cc1)c1ccc(C[P+](c2ccco2)(c2ccco2)c2ccco2)cc1.[Br-].[Br-]`, the “Ratio EC50” value in assay [1] was found to be 0.9; in assay [5] it was 0.6. For the same molecule, the EC50 is 36.9 µM in assay [2]; 86 µM in the assay with L6; 13.8 µM in assay [3]; 21.7 µM in assay [4]; 33.8 µM in assay [6].
On to `CC(=O)N(c1ccc(C[P+](CC(C)C)(CC(C)C)CC(C)C)cc1)c1ccc(C[P+](CC(C)C)(CC(C)C)CC(C)C)cc1`, for which the values for the 50% effective concentration (EC50) (with L6; in assay [3]) were over 112 µM and 11.4 µM, respectively.
As for `O=S(=O)([O-])c1cccc([P+](Cc2ccc(Cc3ccc(C[P+](c4ccccc4)(c4ccccc4)c4cccc(S(=O)(=O)[O-])c4)cc3)cc2)(c2ccccc2)c2ccccc2)c1`, the 50% effective concentration (EC50) in assay [7] was over 300 µM; in assay [2], over 100 µM; in the assay with L6, over 92 µM; in assay [3], over 92 µM; in assay [4], over 100 µM; in assay [6], over 100 µM.
`CC[P+](CC)(CC)Cc1ccc(C(=O)c2ccc(C[P+](CC)(CC)CC)cc2)cc1`: the EC50 in assay [7] is over 300 µM; in assay [2], over 100 µM; with L6, over 149 µM; in assay [3], 77.8 µM; in assay [4], over 100 µM; in assay [6] it was over 100 µM.
Consider `O=S(=O)([O-])c1cccc([P+](Cc2ccc(Oc3ccc(C[P+](c4ccccc4)(c4ccccc4)c4cccc(S(=O)(=O)[O-])c4)cc3)cc2)(c2ccccc2)c2ccccc2)c1`, for which the EC50 in assay [7] is over 300 µM; in assay [2], over 100 µM; in the assay with L6 it was 90.5 µM; in assay [3] it was over 92 µM; in assay [4], over 100 µM; in assay [6], over 100 µM.
For `Nc1nc(N)nc(Nc2ccc([As]3SCC(CO)S3)cc2)n1` (stereo unspecified) [MELARSOPROL], a half-maximal effect in assay [3] (EC50) was put at 0.0075 µM.

The record behind these values is ChEMBL document CHEMBL2040794, “Synthesis and structure-activity analysis of new phosphonium salts with potent activity against African trypanosomes” (J Med Chem, 2012).
